How the values were obtained:
Rattus norvegicus [1] = species: Rattus norvegicus; assay: Tested for metabolic activation counted as mean number of revertants in strains TA98, TA100, TA1535, and TA1538, three plates per treatment at 0.005 mg per plate, without activation in the absence of S-9 rat liver homogenates in Ames test; assay type: functional, organism-based
Rattus norvegicus [2] = species: Rattus norvegicus; assay: Tested for metabolic activation counted as mean number of revertants in strains TA98, TA100, TA1535, and TA1538, three plates per treatment at 0.15 mg per plate, without activation in the absence of S-9 rat liver homogenates in Ames test; assay type: functional, organism-based
Rattus norvegicus [3] = species: Rattus norvegicus; assay: Tested for metabolic activation counted as mean number of revertants in strains TA98, TA100, TA1535, and TA1538, three plates per treatment at 0.005 mg per plate, with activation provided by S-9 rat liver homogenates in Ames test; assay type: functional, organism-based
Rattus norvegicus [4] = species: Rattus norvegicus; assay: Tested for metabolic activation counted as mean number of revertants in strains TA98, TA100, TA1535, and TA1538, three plates per treatment at 0.15 mg per plate, with activation provided by S-9 rat liver homogenates in Ames test; assay type: functional, organism-based
Rattus norvegicus [5] = species: Rattus norvegicus; assay: Tested for metabolic activation counted as mean number of revertants in strains TA98, TA100, TA1535, and TA1538, three plates per treatment at 0.05 mg per plate, without activation in the absence of S-9 rat liver homogenates in Ames test; assay type: functional, organism-based
Rattus norvegicus [6] = species: Rattus norvegicus; assay: Tested for metabolic activation counted as mean number of revertants in strains TA98, TA100, TA1535, and TA1538, three plates per treatment at 0.015 mg per plate, without activation in the absence of S-9 rat liver homogenates in Ames test; assay type: functional, organism-based
Rattus norvegicus [7] = species: Rattus norvegicus; assay: Tested for metabolic activation counted as mean number of revertants in strains TA98, TA100, TA1535, and TA1538, three plates per treatment at 0.05 mg per plate, with activation provided by S-9 rat liver homogenates in Ames test; assay type: functional, organism-based
Rattus norvegicus [8] = species: Rattus norvegicus; assay: Tested for metabolic activation counted as mean number of revertants in strains TA98, TA100, TA1535, and TA1538, three plates per treatment at 0.015 mg per plate, with activation provided by S-9 rat liver homogenates in Ames test; assay type: functional, organism-based
[9] = molecular target: T1, Polyunsaturated fatty acid 5-lipoxygenase (Rattus norvegicus) (UniProt P12527); assay: Ability to inhibit Lipoxygenase in vitro was determined; NA is <50% inhibition at 100 uM
T1 sequence (whole entry): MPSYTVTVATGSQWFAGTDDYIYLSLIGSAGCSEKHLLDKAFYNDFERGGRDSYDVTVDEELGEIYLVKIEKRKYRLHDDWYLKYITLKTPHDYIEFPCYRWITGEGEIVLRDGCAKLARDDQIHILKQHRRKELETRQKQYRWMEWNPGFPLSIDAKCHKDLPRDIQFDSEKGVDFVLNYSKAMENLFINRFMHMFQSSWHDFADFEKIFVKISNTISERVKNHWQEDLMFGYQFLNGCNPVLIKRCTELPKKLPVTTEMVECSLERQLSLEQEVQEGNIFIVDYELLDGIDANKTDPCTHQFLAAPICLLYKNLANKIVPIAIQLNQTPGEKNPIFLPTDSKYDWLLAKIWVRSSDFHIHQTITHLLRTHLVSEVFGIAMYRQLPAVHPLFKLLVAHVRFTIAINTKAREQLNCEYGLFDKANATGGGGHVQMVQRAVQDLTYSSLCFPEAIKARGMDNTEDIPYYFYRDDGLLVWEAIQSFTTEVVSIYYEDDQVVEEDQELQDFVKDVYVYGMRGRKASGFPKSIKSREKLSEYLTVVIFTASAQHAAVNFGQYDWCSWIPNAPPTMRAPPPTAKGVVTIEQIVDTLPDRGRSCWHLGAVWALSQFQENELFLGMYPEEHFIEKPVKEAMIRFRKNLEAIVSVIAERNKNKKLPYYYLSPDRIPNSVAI
How it was run: (§1)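 Source is rat polymorphonuclear leukocyte (PMN) 5-lipoxygenase. IC50 values come from nonlinear regression analysis, significant at p < 0.05.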

Rattus norvegicus [10] = species: Rattus norvegicus; assay: Tested for metabolic activation counted as mean number of revertants in strains TA98, TA100, TA1535, and TA1538, three plates per treatment at 0.5 mg per plate, with activation provided by S-9 rat liver homogenates in Ames test; assay type: functional, organism-based
Cavia porcellus = assay: Ability to inhibit the Ovalbumin induced bronchospasm in guinea pig was determined in vivo at a dose of 50 mg/kg id; assay type: functional; settings: route intraduodenal
How it was run: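 Guinea pigs were challenged with LTD4 or ovalbumin to induce bronchospasm, and test agent was given intraduodenally. Read-out is percent inhibition of bronchospasm. Significance uses a two-tailed Student's t test (p < 0.05). N is the number of treated animals.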

[11] = system: Cysteinyl leukotriene receptor (Cavia porcellus); assay: Inhibition of LTD4 induced bronchospasm in guinea pig was determined in at 50 mg/kg i.d.
[12] = molecular target: T2, Polyunsaturated fatty acid 5-lipoxygenase (Rattus norvegicus, UniProt P12527); assay: Ability to inhibit the rat Lipoxygenase in vitro was determined; how it was run: as §1
T2 sequence (P12527 whole entry): T1 sequence (whole entry)

[13] = molecular target: T2, Polyunsaturated fatty acid 5-lipoxygenase; assay: (§2) Ability to inhibit Lipoxygenase in vitro was determined
Rattus norvegicus [14] = species: Rattus norvegicus; assay: Tested for metabolic activation counted as mean number of revertants in strains TA98, TA100, TA1535, and TA1538, three plates per treatment at 0.2 mg per plate, with activation provided by S-9 rat liver in Ames test; assay type: functional
Rattus norvegicus [15] = species: Rattus norvegicus; assay: Tested for metabolic activation counted as mean number of revertants in three plates per treatment at 0.06 mg per plate, with activation provided by S-9 rat liver homogenates in Ames test; assay type: functional, organism-based
Rattus norvegicus [16] = species: Rattus norvegicus; assay: Tested for metabolic activation counted as mean number of revertants in strains TA98, TA100, TA1535, and TA1538, three plates per treatment at 0.06 mg per plate, without activation in the absence of S-9 rat liver homogenates in Ames test; assay type: functional, organism-based
Rattus norvegicus [17] = species: Rattus norvegicus; assay: Tested for metabolic activation counted as mean number of revertants in three plates per treatment at 0.02 mg per plate, with activation provided by S-9 rat liver homogenates in Ames test; assay type: functional, organism-based
Rattus norvegicus [18] = species: Rattus norvegicus; assay: Tested for metabolic activation counted as mean number of revertants in strains TA98, TA100, TA1535, and TA1538, three plates per treatment at 2.0 mg per plate, without activation in the absence of S-9 rat liver homogenates in Ames test; assay type: functional, organism-based
Rattus norvegicus [19] = species: Rattus norvegicus; assay: Tested for metabolic activation counted as mean number of revertants in strains TA98, TA100, TA1535, and TA1538, three plates per treatment at 0.02 mg per plate, without activation in the absence of S-9 rat liver homogenates in Ames test; assay type: functional, organism-based
Rattus norvegicus [20] = species: Rattus norvegicus; assay: Tested for metabolic activation counted as mean number of revertants in strains TA98, TA100, TA1535, and TA1538, three plates per treatment at 0.6 mg per plate, without activation in the absence of S-9 rat liver homogenates in Ames test; assay type: functional, organism-based
Rattus norvegicus [21] = species: Rattus norvegicus; assay: Tested for metabolic activation counted as mean number of revertants in strains TA98, TA100, TA1535, and TA1538, three plates per treatment at 0.6 mg per plate, with activation provided by S-9 rat liver in Ames test; assay type: functional
Rattus norvegicus [22] = species: Rattus norvegicus; assay: Tested for metabolic activation counted as mean number of revertants in strains TA98, TA100, TA1535, and TA1538, three plates per treatment at 2.0 mg per plate, with activation provided by S-9 rat liver homogenates in Ames test; assay type: functional, organism-based
Rattus norvegicus [23] = species: Rattus norvegicus; assay: Tested for metabolic activation counted as mean number of revertants in strains TA98, TA100, TA1535, and TA1538, three plates per treatment at 0.2 mg per plate, without activation in the absence of S-9 rat liver homogenates in Ames test; assay type: functional, organism-based
[24] = molecular target: T2, Polyunsaturated fatty acid 5-lipoxygenase; assay: as §2; how it was run: as §1; remark: listed apart in the source
Rattus norvegicus [25] = species: Rattus norvegicus; assay: Tested for metabolic activation counted as mean number of revertants in strains TA98, TA100, TA1535, and TA1538, three plates per treatment at 1.5 mg per plate, with activation provided by S-9 rat liver homogenates in Ames test; assay type: functional, organism-based
Rattus norvegicus [26] = species: Rattus norvegicus; assay: Tested for metabolic activation counted as mean number of revertants in strains TA98, TA100, TA1535, and TA1538, three plates per treatment at 1.5 mg per plate, without activation in the absence of S-9 rat liver homogenates in Ames test; assay type: functional, organism-based
Rattus norvegicus [27] = species: Rattus norvegicus; assay: Tested for metabolic activation counted as mean number of revertants in strains TA98, TA100, TA1535, and TA1538, three plates per treatment at 5.0 mg per plate, with activation provided by S-9 rat liver homogenates in Ames test; assay type: functional, organism-based
Rattus norvegicus [28] = species: Rattus norvegicus; assay: Tested for metabolic activation counted as mean number of revertants in strains TA98, TA100, TA1535, and TA1538, three plates per treatment at 5.0 mg per plate, without activation in the absence of S-9 rat liver homogenates in Ames test; assay type: functional, organism-based

O=C1CCC(=O)N1c1cccc(OCc2ccc3ccccc3n2)c1
Mean no. of revertants (Rattus norvegicus [1]): 6
Mean no. of revertants (Rattus norvegicus [2]): 43
Mean no. of revertants (Rattus norvegicus [3]): 5
Mean no. of revertants (Rattus norvegicus [4]): 8
Mean no. of revertants (Rattus norvegicus [5]): 12
Mean no. of revertants (Rattus norvegicus [6]): 9
Mean no. of revertants (Rattus norvegicus [7]): 7
Mean no. of revertants (Rattus norvegicus [8]): 7
inhibition [9]: < 50%
Mean no. of revertants (Rattus norvegicus [10]): 45
inhibition in vivo at 50 mg/kg (Cavia porcellus): 26%

Cn1c(COc2cccc(N3C(=O)CCC3=O)c2)nc2ccccc21
inhibition [9]: < 50%

COC(=O)CCC(=O)N(O)c1cccc(OCc2ccc3ccccc3n2)c1
Mean no. of revertants (Rattus norvegicus [1]): 15
Mean no. of revertants (Rattus norvegicus [2]): 31
Mean no. of revertants (Rattus norvegicus [3]): 13
Mean no. of revertants (Rattus norvegicus [4]): 12
Mean no. of revertants (Rattus norvegicus [5]): 13
Mean no. of revertants (Rattus norvegicus [6]): 9
Mean no. of revertants (Rattus norvegicus [7]): 16
Mean no. of revertants (Rattus norvegicus [8]): 10
Mean no. of revertants (Rattus norvegicus [10]): 716
inhibition [11]: 97%
inhibition in vivo at 50 mg/kg (Cavia porcellus): 76%

O=C1CCC(=O)N1c1cccc(OCc2nc3ccccc3s2)c1
inhibition [9]: < 50%
inhibition in vivo at 50 mg/kg (Cavia porcellus): 18%

COC(=O)CCC(=O)Nc1cccc(OCc2nc3ccccc3s2)c1
IC50 [12]: 15.7 µM
inhibition in vivo at 50 mg/kg (Cavia porcellus): 63%

COC(=O)C1CC(=O)N(c2cccc(OCc3ccc4ccccc4n3)c2)C1 (centres undefined)
IC50 [13]: 19.1 µM
Mean no. of revertants (Rattus norvegicus [14]): 10
Mean no. of revertants (Rattus norvegicus [15]): 10
Mean no. of revertants (Rattus norvegicus [16]): 13
Mean no. of revertants (Rattus norvegicus [17]): 12
Mean no. of revertants (Rattus norvegicus [18]): 475
Mean no. of revertants (Rattus norvegicus [19]): 10
Mean no. of revertants (Rattus norvegicus [20]): 421
Mean no. of revertants (Rattus norvegicus [21]): 15
Mean no. of revertants (Rattus norvegicus [22]): 84
inhibition in vivo at 50 mg/kg (Cavia porcellus): 29%
Mean no. of revertants (Rattus norvegicus [23]): 16

COC(=O)CCC(=O)N(O)c1cccc(OCc2nc3ccccc3s2)c1
IC50 [13]: 0.36 µM
inhibition [11]: 79%
inhibition in vivo at 50 mg/kg (Cavia porcellus): 6%

COC(=O)CC(=O)Nc1cccc(OCc2nc3ccccc3n2C)c1
inhibition [9]: < 50%
inhibition in vivo at 50 mg/kg (Cavia porcellus): 5%

CCCc1c(OCCCCc2nnn[nH]2)ccc(C(C)=O)c1O [TOMELUKAST]
IC50 [13]: 18.9 µM
inhibition in vivo at 50 mg/kg (Cavia porcellus): 79.7%

COC(=O)C1CC(=O)N(c2cccc(OCc3nc4ccccc4o3)c2)C1 (centres undefined)
IC50 [13]: 30 µM

COC(=O)CC(=O)Nc1cccc(OCc2nc3ccccc3s2)c1
IC50 [24]: 17 µM
inhibition in vivo at 50 mg/kg (Cavia porcellus): 58%

COC(=O)CCC(=O)Nc1cccc(OCc2ccc3ccccc3n2)c1
Mean no. of revertants (Rattus norvegicus [2]): 25
Mean no. of revertants (Rattus norvegicus [4]): 15
Mean no. of revertants (Rattus norvegicus [25]): 2770
Mean no. of revertants (Rattus norvegicus [5]): 24
Mean no. of revertants (Rattus norvegicus [7]): 15
Mean no. of revertants (Rattus norvegicus [26]): 2930
Mean no. of revertants (Rattus norvegicus [27]): 2880
Mean no. of revertants (Rattus norvegicus [10]): 566
Mean no. of revertants (Rattus norvegicus [28]): 2260
inhibition in vivo at 50 mg/kg (Cavia porcellus): 43%

Source: ChEMBL document CHEMBL1123920, “Leukotriene D4 antagonists and 5-lipoxygenase inhibitors. Synthesis of benzoheterocyclic [(methoxyphenyl)amino]oxoalkanoic acid esters” (J Med Chem, 1987)
